From paper PMC10330775 (Experimental cell research, 2023) come the findings set out here.

The structures appear in SMILES notation.

The assay concerns the target T1, RsTSPO WT (Cereibacter sphaeroides, UniProt Q9RFC8).
T1 sequence (Q9RFC8 1-158): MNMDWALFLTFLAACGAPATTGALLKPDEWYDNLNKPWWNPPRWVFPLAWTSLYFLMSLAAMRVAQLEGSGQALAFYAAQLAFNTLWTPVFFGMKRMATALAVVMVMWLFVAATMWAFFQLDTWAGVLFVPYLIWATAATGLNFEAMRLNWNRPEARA
The assay is described as follows: tryptophan fluorescence quenching titration, Hill fit. The format is binding. An outline of the steps:
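Purified wild-type Rhodobacter sphaeroides TSPO, 2.5 uM in 20mM Tris pH 8.0, 150mM NaCl, 0.20% DM, 2mM TCEP, titrated at room temperature with increasing amounts of test compound in DMSO. Emission scanned 290–400 nm, excitation 285 nm. Ligand, buffer and solvent absorption/emission controls run. Kd from Hill-equation fit of the quenching curve.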

The Kd is the concentration at which binding is half-saturated. Compound `Nc1ccccc1C(=O)C[C@H](N)C(=O)O` [Kynurenine] displayed a dissociation constant (Kd) of 172 ± 11 µM.
